Experimental data from ChEMBL document CHEMBL1143315, “Investigation of ketone warheads as alternatives to the nitrile for preparation of potent and selective cathepsin K inhibitors” (Bioorg Med Chem Lett, 2009).

Key:
Cathepsin K = Cathepsin K (Homo sapiens, UniProt P43235); assay: Inhibition of humanized rabbit cathepsin K
Homo sapiens [1] = organism: Homo sapiens; assay: Selectivity ratio of IC50 for human cathepsin L to IC50 for humanized rabbit cathepsin K
Homo sapiens [2] = organism: Homo sapiens; assay: Selectivity ratio of IC50 for human cathepsin S to IC50 for humanized rabbit cathepsin K
Homo sapiens [3] = organism: Homo sapiens; assay: Selectivity ratio of IC50 for human cathepsin B to IC50 for humanized rabbit cathepsin K
[4] = Clearance in rat at 2 to 5 mg/kg, iv; assay type: ADME, organism-based; parameters: dose 2-5 mg/kg, route intravenous; settings: in vivo
In short: (§1)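 Rats were given a single IV dose of 2–5 mg/kg in 60% PEG 200. Half-life (t1/2) and clearance (Cl, mL/min/kg) were taken from the plasma profile. Where two distinct phases were seen, separate t1/2a and terminal t1/2b values were calculated.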

Rattus norvegicus = organism: Rattus norvegicus; assay: Metabolic stability in rat hepatocytes assessed as compound remaining after 2 hrs
[5] = Terminal half life in rat at 2 to 5 mg/kg, iv; assay type: ADME, organism-based; parameters: dose 2-5 mg/kg, route intravenous; settings: in vivo, read-out: beta t1/2 (converted); in short: as §1
[6] = Primary phase half life in rat at 2 to 5 mg/kg, iv; assay type: ADME, organism-based; parameters: dose 2-5 mg/kg, route intravenous; settings: in vivo, read-out: alphat1/2 (converted); in short: as §1
[7] = Half life in rat at 2 to 5 mg/kg, iv; assay type: ADME, organism-based; parameters: dose 2-5 mg/kg, route intravenous; settings: in vivo; in short: as §1

Structure (SMILES)	IC50 (Cathepsin K) [nM]	Ratio IC50 (Homo sapiens [1])	Ratio IC50 (Homo sapiens [2])	Ratio IC50 (Homo sapiens [3])	clearance [4] [mL/min/kg]	remaining at 2 h (Rattus norvegicus) [%]	half-life [5] [h]	half-life [6] [h]	half-life [7] [h]
CC(C)(F)C[C@H](N[C@@H](c1ccc(-c2ccc(S(C)(=O)=O)cc2)cc1)C(F)(F)F)C(=O)NC1CN(C(=O)NS(=O)(=O)c2ccccc2)CC1=O (stereo not given in full)	68	> 147	> 6	9					
CC(C)(F)C[C@H](N[C@@H](c1ccc(-c2ccc(S(C)(=O)=O)cc2)cc1)C(F)(F)F)C(=O)NC1CN(C(=O)OC(C)(C)C)CC1=O (stereo not given in full)	3.9	403	29	27					
CC(C)(F)C[C@H](N[C@@H](c1ccc(-c2ccc(S(C)(=O)=O)cc2)cc1)C(F)(F)F)C(=O)NC1CCCN(S(=O)(=O)c2ccccn2)CC1=O (stereo in doubt; 9) [listing 1 of 2 here]	2				46	56	11	0.6	
CC(C)(F)C[C@H](N[C@@H](c1ccc(-c2ccc(S(C)(=O)=O)cc2)cc1)C(F)(F)F)C(=O)NC1CN(S(=O)(=O)c2ccccn2)CC1=O (stereo not given in full)	85				43				1.3
CC(C)(F)C[C@H](N[C@@H](c1ccc(-c2ccc(S(C)(=O)=O)cc2)cc1)C(F)(F)F)C(=O)NC1CN(S(C)(=O)=O)CC1=O (stereo not given in full)	27	158	313	370					
CC(C)(F)C[C@H](N[C@@H](c1ccc(-c2ccc(S(C)(=O)=O)cc2)cc1)C(F)(F)F)C(=O)NC1CN(C(N)=O)CC1=O (stereo not given in full)	7.3	40	104	355					
COC(=O)N1CC(=O)C(NC(=O)[C@H](CC(C)(C)F)N[C@@H](c2ccc(-c3ccc(S(C)(=O)=O)cc3)cc2)C(F)(F)F)C1 (stereo not given in full)	4.3				40				2.8
CC(C)(F)C[C@H](N[C@@H](c1ccc(-c2ccc(S(C)(=O)=O)cc2)cc1)C(F)(F)F)C(=O)NC1CCCN(S(=O)(=O)c2ccccn2)CC1=O (stereo in doubt; 11) [listing 1 of 2 here]		681	35	> 1000					
CC(C)(F)C[C@H](N[C@@H](c1ccc(-c2ccc(S(C)(=O)=O)cc2)cc1)C(F)(F)F)C(=O)NC1(C#N)CC1 [ODANACATIB]	0.2				2				6
CC(C)(F)C[C@H](N[C@@H](c1ccc(-c2ccc(S(C)(=O)=O)cc2)cc1)C(F)(F)F)C(=O)NC1CCCNCC1=O (stereo not given in full)	33	236	179	303					
CC(C)(F)C[C@H](N[C@@H](c1ccc(-c2ccc(S(C)(=O)=O)cc2)cc1)C(F)(F)F)C(=O)NC1CCN(c2ccccc2S(C)(=O)=O)CC1=O (stereo not given in full)	6.9	91	3.9	1					
CC(C)(F)C[C@H](N[C@@H](c1ccc(-c2ccc(S(C)(=O)=O)cc2)cc1)C(F)(F)F)C(=O)NC1CCCN(S(=O)(=O)c2ccccn2)CC1=O (stereo in doubt; 9) [listing 2 of 2 here]		939	45	> 1000					
CC(C)(F)C[C@H](N[C@@H](c1ccc(-c2ccc(S(C)(=O)=O)cc2)cc1)C(F)(F)F)C(=O)NC1CCCN(S(C)(=O)=O)CC1=O (stereo not given in full)	16	617	114	> 1000					
CC(C)(F)C[C@H](N[C@@H](c1ccc(-c2ccc(S(C)(=O)=O)cc2)cc1)C(F)(F)F)C(=O)NC1CN(C(=O)NCc2ccccc2)CC1=O (stereo not given in full)	15	667	36	53					
CCOC(=O)N1CCCC(NC(=O)[C@H](CC(C)(C)F)N[C@@H](c2ccc(-c3ccc(S(C)(=O)=O)cc3)cc2)C(F)(F)F)C(=O)C1 (stereo not given in full)	54	> 185	46	> 185					
CC(C)(F)C[C@H](N[C@@H](c1ccc(-c2ccc(S(C)(=O)=O)cc2)cc1)C(F)(F)F)C(=O)NC1CCCN(S(=O)(=O)c2cccc[n+]2[O-])CC1=O (stereo not given in full)	2.6	984	33	> 1000					
CC(C)(F)C[C@H](N[C@@H](c1ccc(-c2ccc(S(C)(=O)=O)cc2)cc1)C(F)(F)F)C(=O)NC1CCN(c2ccccc2)CC1=O (stereo not given in full)	8.3	101	8	2					
CC(C)(F)C[C@H](N[C@@H](c1ccc(-c2ccc(S(C)(=O)=O)cc2)cc1)C(F)(F)F)C(=O)NC1CCCN(S(=O)(=O)Cc2ccccc2)CC1=O (stereo not given in full)	159	> 63	8	50					
CC(C)(F)C[C@H](N[C@@H](c1ccc(-c2ccc(S(C)(=O)=O)cc2)cc1)C(F)(F)F)C(=O)NC1CCCN(S(=O)(=O)c2ccccn2)CC1=O (stereo in doubt; 10) [listing 1 of 2 here]		> 1000	54	> 1000					
CCOC(=O)N1CCC(NC(=O)[C@H](CC(C)(C)F)N[C@@H](c2ccc(-c3ccc(S(C)(=O)=O)cc3)cc2)C(F)(F)F)C(=O)C1 (stereo not given in full)	9	> 1000	10	364					
COC(=O)NCC(=O)CNC(=O)[C@H](CC(C)(C)F)N[C@@H](c1ccc(-c2ccc(S(C)(=O)=O)cc2)cc1)C(F)(F)F	45	152	38	148	17				1.1
CC(C)(F)C[C@H](N[C@@H](c1ccc(-c2ccc(S(C)(=O)=O)cc2)cc1)C(F)(F)F)C(=O)NC1CN(C(=O)Nc2ccccc2)CC1=O (stereo not given in full)	7.3	40	104	355					
CC(C)(F)C[C@H](N[C@@H](c1ccc(-c2ccc(S(C)(=O)=O)cc2)cc1)C(F)(F)F)C(=O)NC1CCCN(S(=O)(=O)c2ccccn2)CC1=O (stereo in doubt; 11) [listing 2 of 2 here]	1.8								
CC(C)(F)C[C@H](N[C@@H](c1ccc(-c2ccc(S(C)(=O)=O)cc2)cc1)C(F)(F)F)C(=O)NC1CN(C(=O)c2ccccc2)CC1=O (stereo not given in full)	2.9	197	14	188					
CCOC(=O)N1CC(=O)C(NC(=O)[C@H](CC(C)(C)F)N[C@@H](c2ccc(-c3ccc(S(C)(=O)=O)cc3)cc2)C(F)(F)F)C1 (stereo not given in full)	1.6				53				2.1
CC(=O)N1CC(=O)C(NC(=O)[C@H](CC(C)(C)F)N[C@@H](c2ccc(-c3ccc(S(C)(=O)=O)cc3)cc2)C(F)(F)F)C1 (stereo not given in full)	4.2	> 1000	604	> 1000	67				1.2
CC(C)(F)C[C@H](N[C@@H](c1ccc(-c2ccc(S(C)(=O)=O)cc2)cc1)C(F)(F)F)C(=O)NC1CNCC1=O (stereo not given in full)	9.8	16	159	485					
CC(C)(F)C[C@H](N[C@@H](c1ccc(-c2ccc(S(C)(=O)=O)cc2)cc1)C(F)(F)F)C(=O)NC1CCCN(S(=O)(=O)c2ccccn2)CC1=O (stereo in doubt; 10) [listing 2 of 2 here]	10								
CC(C)(F)C[C@H](N[C@@H](c1ccc(-c2ccc(S(C)(=O)=O)cc2)cc1)C(F)(F)F)C(=O)NC1CCN(S(=O)(=O)c2ccccn2)CC1=O (stereo not given in full)	5.7	621	22	232	24				0.6
